Measurements as given in ChEMBL document CHEMBL1123812, “Pyrroloisoquinoline antidepressants. 2. In-depth exploration of structure-activity relationships” (J Med Chem, 1987).
One block for each compound: values may come before it. Calls of active or inactive are those of the source.

How the values were obtained:
[1] = organism: Mus musculus; experiment: Gross behavioral effects ascertained in mice; C indicates overt convulsant; type: functional, organism-based
In short: (§1)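 Male Swiss Webster mice, 18–24 g, three per dose, given ip doses of 1, 3, 10, 30, 100 and 300 mg/kg. Observed for gross behavior and held for 4 days. Scored as weak (W), stimulant (S), depressant (D) or convulsant (C).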

[2] = tested on: Mus musculus; experiment: (§2) Ability to antagonise intraperitoneal dose; inactive (<10% antagonism) at 30 mgjkg is represented as I-30.; type: functional, organism-based
In short: (§3)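 Nonfasted male Swiss Webster mice, 18–24 g, ten per dose level and in saline controls. Test compound given ip 30 min before tetrabenazine 32 mg/kg ip; dose expressed as free base. Motor activity and ptosis scored. Control response ≤90% corrected by Abbott's formula.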

[3] = molecular target: Sodium-dependent dopamine transporter (Rattus norvegicus, UniProt P23977); experiment: Inhibition of the uptake of tritiated dopamine (DA) in rat synaptosomes; type: subcellular, Brain
Chain of Sodium-dependent dopamine transporter (P23977 whole entry): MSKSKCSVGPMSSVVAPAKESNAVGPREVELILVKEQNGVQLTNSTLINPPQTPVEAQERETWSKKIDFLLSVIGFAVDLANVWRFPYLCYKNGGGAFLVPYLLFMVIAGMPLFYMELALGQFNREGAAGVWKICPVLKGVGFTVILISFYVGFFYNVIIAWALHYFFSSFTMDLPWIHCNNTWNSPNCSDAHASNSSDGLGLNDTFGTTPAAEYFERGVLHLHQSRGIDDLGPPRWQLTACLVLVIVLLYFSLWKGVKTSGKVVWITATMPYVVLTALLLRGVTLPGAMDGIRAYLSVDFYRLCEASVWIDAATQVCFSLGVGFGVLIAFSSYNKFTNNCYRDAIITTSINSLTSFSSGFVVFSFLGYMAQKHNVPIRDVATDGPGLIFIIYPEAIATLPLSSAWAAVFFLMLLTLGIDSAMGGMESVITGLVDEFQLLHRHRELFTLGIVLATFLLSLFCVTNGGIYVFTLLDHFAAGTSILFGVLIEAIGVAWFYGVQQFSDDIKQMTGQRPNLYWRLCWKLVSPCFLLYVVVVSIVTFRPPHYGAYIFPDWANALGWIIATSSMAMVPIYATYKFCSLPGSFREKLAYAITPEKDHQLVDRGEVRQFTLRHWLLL

[4] = tested on: Mus musculus; experiment: as §2; type: functional, organism-based; in short: as §3; remark: listed apart in the source
[5] = molecular target: Sodium-dependent serotonin transporter (Rattus norvegicus) (UniProt P31652); experiment: Ability to inhibit the uptake of [3H]- serotonin(5-HT) 0.1 uM concentration at rat brain synaptosomes; type: functional, subcellular
Chain of Sodium-dependent serotonin transporter (Rattus norvegicus) (P31652 whole entry): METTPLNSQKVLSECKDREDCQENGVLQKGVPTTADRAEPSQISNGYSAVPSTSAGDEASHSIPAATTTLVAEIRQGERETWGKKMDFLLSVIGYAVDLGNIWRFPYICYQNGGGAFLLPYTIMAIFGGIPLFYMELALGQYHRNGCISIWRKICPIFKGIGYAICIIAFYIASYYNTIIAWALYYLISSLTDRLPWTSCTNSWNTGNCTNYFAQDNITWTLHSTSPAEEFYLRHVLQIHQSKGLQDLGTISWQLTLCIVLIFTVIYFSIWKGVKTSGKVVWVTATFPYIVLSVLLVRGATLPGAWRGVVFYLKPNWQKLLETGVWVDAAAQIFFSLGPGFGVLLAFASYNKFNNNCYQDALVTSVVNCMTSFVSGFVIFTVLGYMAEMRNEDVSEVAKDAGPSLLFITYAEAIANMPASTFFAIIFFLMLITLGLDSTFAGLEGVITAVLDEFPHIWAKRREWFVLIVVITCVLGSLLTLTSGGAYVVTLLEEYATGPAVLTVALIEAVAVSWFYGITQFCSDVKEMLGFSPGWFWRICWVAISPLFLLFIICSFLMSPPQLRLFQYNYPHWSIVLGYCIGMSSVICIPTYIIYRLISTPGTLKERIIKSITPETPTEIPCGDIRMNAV
In short: (§4)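 Male Wistar rat brain synaptosomes (P2 fraction): hypothalamus for NE, striatum for DA, cerebral cortex for 5-HT. Buffer is Tris- or HEPES-buffered salt medium with glucose, ascorbate and nialamide, pH 7.4 at 37 °C. Preincubated 10 min at 37 °C with compound. Uptake started with [3H]NE 100–300 nM, [3H]DA 50–300 nM or [3H]5-HT 100–200 nM, incubated 3 min (DA) or 6–10 min (NE, 5-HT). Blanks held on ice. Filtered, counted by scintillation.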

[6] = organism: Rattus norvegicus; experiment: Ability to inhibit the uptake of tritiated norepinephrine (NE) 0.1 uM concentration; type: functional; in short: as §4
[7] = tested on: Rattus norvegicus; experiment: Ability to inhibit the uptake of tritiated serotonin(5-HT) at 0.1 mg/kg concentration; type: functional
[8] = organism: Mus musculus; experiment: Gross behavioral effects ascertained in mice; W indicates weak stimulant or depressant activity of little significance.; type: functional, organism-based; in short: as §1
[9] = molecular target: T1, Serotonin 2 (5-HT2) receptor (Rattus norvegicus) (UniProt P30994+P08909+P14842); experiment: Binding affinity towards 5-hydroxytryptamine 2 receptor; type: protein assay; conditions: concentration not given here
T1 sequence (P08909 whole entry, looked up): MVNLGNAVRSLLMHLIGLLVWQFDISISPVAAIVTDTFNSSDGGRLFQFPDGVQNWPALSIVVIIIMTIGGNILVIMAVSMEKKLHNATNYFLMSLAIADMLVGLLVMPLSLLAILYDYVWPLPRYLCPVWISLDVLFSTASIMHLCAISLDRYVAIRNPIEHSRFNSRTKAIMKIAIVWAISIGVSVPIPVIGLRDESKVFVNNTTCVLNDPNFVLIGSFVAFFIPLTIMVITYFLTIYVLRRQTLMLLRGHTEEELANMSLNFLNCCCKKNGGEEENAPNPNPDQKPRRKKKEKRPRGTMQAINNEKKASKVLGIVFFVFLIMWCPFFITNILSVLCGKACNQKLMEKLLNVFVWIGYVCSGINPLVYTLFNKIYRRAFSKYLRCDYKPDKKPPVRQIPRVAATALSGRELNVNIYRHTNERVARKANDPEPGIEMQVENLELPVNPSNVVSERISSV
T1 sequence (P14842 whole entry, looked up): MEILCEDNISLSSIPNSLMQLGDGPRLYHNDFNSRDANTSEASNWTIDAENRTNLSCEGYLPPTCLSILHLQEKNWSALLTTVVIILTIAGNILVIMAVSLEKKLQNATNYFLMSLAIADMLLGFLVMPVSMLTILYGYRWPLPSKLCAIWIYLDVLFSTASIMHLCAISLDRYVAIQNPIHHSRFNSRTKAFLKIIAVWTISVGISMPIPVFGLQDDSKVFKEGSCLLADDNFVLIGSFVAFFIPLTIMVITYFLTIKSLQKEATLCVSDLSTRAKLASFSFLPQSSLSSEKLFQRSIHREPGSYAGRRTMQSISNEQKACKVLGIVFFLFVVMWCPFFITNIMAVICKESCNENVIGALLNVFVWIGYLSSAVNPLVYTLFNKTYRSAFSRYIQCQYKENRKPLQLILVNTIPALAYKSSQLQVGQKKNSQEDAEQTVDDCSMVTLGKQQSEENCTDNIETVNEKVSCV
T1 sequence (P30994 whole entry, looked up): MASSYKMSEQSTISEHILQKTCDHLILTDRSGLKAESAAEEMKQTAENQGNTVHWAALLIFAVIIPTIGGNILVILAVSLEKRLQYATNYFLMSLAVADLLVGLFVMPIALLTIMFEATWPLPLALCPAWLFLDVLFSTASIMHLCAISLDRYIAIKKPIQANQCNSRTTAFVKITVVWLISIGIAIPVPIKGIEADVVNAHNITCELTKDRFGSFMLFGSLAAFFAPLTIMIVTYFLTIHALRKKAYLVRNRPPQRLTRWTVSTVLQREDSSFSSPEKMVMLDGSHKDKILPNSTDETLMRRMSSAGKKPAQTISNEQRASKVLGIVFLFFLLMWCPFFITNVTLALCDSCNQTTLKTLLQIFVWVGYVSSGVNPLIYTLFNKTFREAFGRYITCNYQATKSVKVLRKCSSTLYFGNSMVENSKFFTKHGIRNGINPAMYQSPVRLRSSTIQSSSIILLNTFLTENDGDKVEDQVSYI
In short: (§5)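 Rat brain crude synaptic membranes in 20 mM NaHEPES pH 7.5. Ligands: α1 cortex […] 0.4 nM, nonspecific with (-)-NE 100 μM, 30 min at 25 °C. […] D2 striatum [3H]spiperone 0.05 nM with (+)-butaclamol 1 μM, 45 min at 37 °C. S1 cortex [3H]5-HT 1 nM plus glutathione and MgCl2, with 5-HT 10 μM, 20 min at 37 °C. […] Samples filtered on GF/B and counted.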

[10] = molecular target: Adrenergic receptor alpha-1 (Rattus norvegicus) (UniProt P15823+P23944+P43140); experiment: Binding affinity towards alpha-1 adrenergic receptor at 1.0 uM concentration; type: protein assay; in short: as §5
[11] = organism: Mus musculus; experiment: Gross behavioral effects ascertained in mice; D indicates significant depressant properties.; type: functional, organism-based
In short: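 Male Swiss Webster albino mice, 18–24 g, three per dose, given ip 1, 3, 10, 30, 100 and 300 mg/kg. Gross behaviour observed and held 4 days. Estimated LD50 range from lethality count on day 4. Scored as weak stimulant/depressant, significant stimulant, significant depressant or overt convulsant.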

[12] = tested on: Rattus norvegicus; experiment: Ability to inhibit the uptake of tritiated norepinephrine (NE) 0.1 mg/kg concentration; type: functional
[13] = tested on: Mus musculus; experiment: as §2; type: functional, organism-based; remark: listed apart in the source
In short: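 Swiss Webster male albino mice, nonfasted, 18–24 g, 10 per dose and in saline control. Compound given ip 30 min before TBZ 32 mg/kg ip. Motor activity and ptosis scored. Response corrected by Abbott's formula when control response was 90% or less. Doses expressed as free base.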

[14] = tested on: Rattus norvegicus; experiment: Ability to inhibit the uptake of tritiated serotonin(5-HT) 0.1 mg/kg concentration; type: functional
[15] = tested on: Mus musculus; experiment: Ability to antagonise intraperitoneal dose; inactive (<10% antagonism) at 30 mg/kg is represented as I-30.; type: functional, organism-based; parameters: dose 30 mg/kg; in short: as §3
[16] = organism: Rattus norvegicus; experiment: Ability to inhibit the uptake of tritiated norepinephrine (NE) at 0.1 uM concentration; type: functional; in short: as §4
[17] = tested on: Mus musculus; experiment: Ability to antagonise intraperitoneal 30 mg/kg dose; inactive (<10% antagonism) at 30 mgjkg is represented as I-30.; type: functional, organism-based; parameters: dose 30 mg/kg; in short: as §3
[18] = molecular target: Sodium-dependent serotonin transporter (Rattus norvegicus) (UniProt P31652); experiment: Inhibition of tritiated serotonin(5-HT) uptake at 0.1 uM concentration; type: functional; in short: as §4
[19] = molecular target: Sodium-dependent dopamine transporter (Rattus norvegicus) (UniProt P23977); experiment: Inhibition of tritiated dopamine (DA) uptake at 0.1 uM concentration; type: functional; in short: as §4
Chain of Sodium-dependent dopamine transporter (Rattus norvegicus) (P23977 whole entry): as the sequence (P23977 whole entry) above

[20] = molecular target: T1, Serotonin 2 (5-HT2) receptor (Rattus norvegicus); experiment: Binding affinity towards 5-hydroxytryptamine 2 receptor at 1.0 uM concentration; type: protein assay; in short: as §5
[21] = organism: Rattus norvegicus; experiment: Ability to inhibit the uptake of tritiated serotonin (5-HT) at 0.1 uM concentration in rat synaptosomes; type: functional; conditions: Brain; in short: as §4
[22] = molecular target: Norepinephrine transporter (Rattus norvegicus) (UniProt Q9WTR4); experiment: Ability to inhibit the uptake of [3H]norepinephrine (NE) 0.1 uM concentration at rat brain synaptosomes; type: functional, subcellular; in short: as §4
Chain of Norepinephrine transporter (Rattus norvegicus) (Q9WTR4 as listed by the source): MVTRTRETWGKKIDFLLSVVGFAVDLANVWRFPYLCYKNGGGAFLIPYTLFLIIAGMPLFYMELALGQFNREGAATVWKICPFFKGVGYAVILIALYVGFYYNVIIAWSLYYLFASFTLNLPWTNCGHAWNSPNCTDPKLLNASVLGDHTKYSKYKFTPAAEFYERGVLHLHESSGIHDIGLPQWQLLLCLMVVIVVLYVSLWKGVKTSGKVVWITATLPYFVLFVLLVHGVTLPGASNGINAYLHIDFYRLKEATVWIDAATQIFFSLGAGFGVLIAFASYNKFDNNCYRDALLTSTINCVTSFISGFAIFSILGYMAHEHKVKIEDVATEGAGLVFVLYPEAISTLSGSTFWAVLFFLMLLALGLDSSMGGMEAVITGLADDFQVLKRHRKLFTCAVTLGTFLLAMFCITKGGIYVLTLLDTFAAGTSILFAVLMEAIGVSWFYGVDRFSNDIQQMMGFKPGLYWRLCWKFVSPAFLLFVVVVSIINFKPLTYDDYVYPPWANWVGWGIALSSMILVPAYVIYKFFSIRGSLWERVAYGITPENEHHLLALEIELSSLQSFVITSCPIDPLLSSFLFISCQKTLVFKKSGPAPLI

[23] = organism: Rattus norvegicus; experiment: Ability to inhibit the uptake of tritiated dopamine (DA) 1 uM concentration; type: functional
In short: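 Rat brain synaptosomal [3H]dopamine uptake: striatal P2 fraction, test compound at 1.00 μM. Preincubated at 37 °C, then 50–300 nM [3H]DA for 3 min. Blanks on ice. Filtration and scintillation counting; percent inhibition of control uptake.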

[24] = tested on: Mus musculus; experiment: Ability to antagonise intraperitoneal administration; inactive (<10% antagonism) at 30 mgjkg is represented as I-30.; type: functional, organism-based; in short: as §3

Ki [3]: > 1000 nM
inhibition [5]: 4%
Ki [6]: 2 nM
SMILES: C[C@@]12CCCCN1C[C@@H](c1ccccc1)c1ccccc12
behavior [1]: Overt convulsant
ED50 [2]: inactive
ED50 [4]: inactive

SMILES: c1ccc([C@@H]2CN3CCC[C@H]3Cc3ccccc32)cc1
inhibition in vivo at 0.1 mg/kg [7]: 6%

inhibition [9]: 44%
inhibition [10]: 48%
SMILES: FC(F)(F)c1cccc([C@@H]2CN3CCC[C@@H]3c3ccccc32)c1 (stereo in doubt; (+)-37b)
behavior [8]: Partial stimulant

SMILES: c1ccc([C@@H]2CN3CCC[C@H]3c3[nH]c4ccccc4c32)cc1
behavior [11]: Significant depressant
inhibition in vivo at 0.1 mg/kg [12]: 7%
ED50 [13]: inactive
inhibition in vivo at 0.1 mg/kg [14]: -21%
ED50 [15]: inactive

Ki [3]: 355 nM
inhibition [18]: 10%
SMILES: COc1ccc([C@@H]2CN3CCCC3c3cc(OC)c(OC)cc32)cc1OC (some centres not stated)
behavior [1]: Overt convulsant
Inhibition [16]: 18%
ED50 [15]: inactive
ED50 [17]: inactive

inhibition [19]: 0%
inhibition [10]: 90%
inhibition [18]: 12%
inhibition [20]: 88%
SMILES: Br.COc1cc([C@@H]2CN3CCC[C@H]3c3ccccc32)cc(OC)c1OC
behavior [8]: Partial stimulant
Inhibition [16]: 9%
ED50 [15]: inactive
ED50 [17]: inactive

inhibition [22]: 21%
inhibition [5]: -10%
SMILES: c1ccc([C@@H]2CN3CCC[C@H]3c3ccccc32)cc1
behavior [1]: Overt convulsant
behavior [8]: Weak
inhibition [21]: 1%
ED50 [2]: inactive
ED50 [15]: inactive

inhibition [22]: 0%
inhibition [5]: 0%
SMILES: c1ccc2c(c1)[C@H](C1CCCCC1)CN1CCC[C@@H]21
behavior [8]: Weak
ED50 [2]: inactive
Inhibition [23]: 31%
ED50 [24]: inactive
